According to ChEMBL document CHEMBL4145532, “Design and synthesis of new potent N,N-bis(arylalkyl)piperazine derivatives as multidrug resistance (MDR) reversing agents” (Eur J Med Chem, 2018):
The source made the active and inactive calls. The rule behind the calls is not given here.

How the values were obtained:
K562 [1] = experiment: Potentiation of doxorubicin-induced cytotoxicity against human K562 cells at 0.1 to 3 uM after 72 hrs by MTT assay; assay type: functional, cell-based
Summary of the method: (§1)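 Doxorubicin (0.0001–100 μM) was tested alone or combined with modulator at 0.1, 1.0 or 3.0 μM on K562/DOX or parental K562 cells, seeded at 10^4 cells/well. Plates ran 72 h at 37 °C in 5% CO2, followed by 3 h MTT, acidified isopropanol and A570. Doxorubicin IC50 was taken as mean ± SE of at least three determinations with quadruplicate cultures.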

[2] = Half life in PBS up to 1 uM by LC-MS/MS analysis; assay type: physicochemical
Summary of the method: (§2)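 Analyte at 1 μM was placed in PBS, pooled human plasma (healthy male volunteers) or Sprague-Dawley male rat plasma. Samples were incubated at 37 °C for 0, 30, 60 and 120 min in triplicate. Internal standard was added, samples were centrifuged, and supernatants were dried and redissolved in 10 mM formic acid water:acetonitrile 80:20. Quantitation was by LC-MS/MS, positive ESI, MRM. Plasma hydrolytic activity was checked with ketoprofen ethyl ester or enalapril.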

[3] = Half life in Sprague-Dawley rat plasma up to 1 uM by LC-MS/MS analysis; assay type: ADME, cell-free; summary of the method: as §2
K562 [4] = experiment: Cytotoxicity against human K562 cells at 0.1 to 3 uM after 72 hrs by MTT assay; assay type: cell-based; conditions: k562, 72 h
Summary of the method: (§3)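 Compounds were given alone at 0.1, 1.0 and 3.0 μM to parental K562 and to P-gp-overexpressing K562/DOX cells. Exponential-phase cells were seeded at 10^4 cells/well and kept 72 h at 37 °C in 5% CO2. MTT was then added for 3 h, formazan was dissolved in acidified isopropanol, and absorbance was read at 570 nm.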

Homo sapiens [5] = species on record: Homo sapiens; experiment: Inhibition of P-gp in human K562/Dox cells assessed as potentiation of doxorubicin-induced cytotoxicity by measuring ratio of doxorubicin IC50 to doxorubicin IC50 in presence of test compound at 3 uM after 72 hrs by MTT assay; assay type: cell-based
Summary of the method: (§4)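 K562/DOX cells were exposed 72 h to doxorubicin (0.0001–100 μM) with or without modulator at 0.1, 1.0 or 3.0 μM, then read by MTT at 570 nm. Reversal fold is doxorubicin IC50 without modulator divided by IC50 with modulator. Quadruplicate cultures, at least three determinations.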

Homo sapiens [6] = species on record: Homo sapiens; experiment: (§5) Inhibition of P-gp in human K562/Dox cells assessed as reduction in Rh-123 efflux by measuring mean fluorescence intensity at 1 uM preincubated for 15 mins followed by Rh-123 addition for 30 mins and subsequent replacement in Rh-123 free medium measured after 60 mins by FACS analysis; assay type: cell-based
Summary of the method: (§6)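 K562/DOX cells pretreated with modulator (1.0 μM) 15 min before loading with 5.0 μM rhodamine 123 for 30 min at 37 °C, 5% CO2. Washed, then held in Rhd 123-free medium with or without modulator for 30 or 60 min. Cells washed in ice-cold PBS and analysed by flow cytometry (≥20,000 gated events). MFI ratio = median fluorescence of treated/untreated control. Mean ± SE, three independent experiments.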

Homo sapiens [7] = species on record: Homo sapiens; experiment: Inhibition of P-gp in human K562/Dox cells assessed as potentiation of doxorubicin-induced cytotoxicity by measuring ratio of doxorubicin IC50 to doxorubicin IC50 in presence of test compound at 0.1 uM after 72 hrs by MTT assay; assay type: cell-based; summary of the method: as §4
K562 [8] = experiment: Induction of Rh-123 accumulation in human K562 cells at 1 uM preincubated for 15 mins followed by Rh-123 addition and measured after 30 mins by FACS analysis; assay type: functional, cell-based
Summary of the method: (§7)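 Cells (K562/DOX or parental K562) got modulator at 1.0 μM, with 15 min pre-exposure, then were loaded with 5.0 μM rhodamine-123 for 30 min at 37 °C in 5% CO2. After washing, cells sat in Rh-123-free medium with or without modulator for 30 or 60 min efflux. Cells were washed in ice-cold PBS and read by flow cytometry (≥20,000 gated events). MFI ratio is median fluorescence of treated over untreated control.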

[9] = Half life in human plasma up to 1 uM by LC-MS/MS analysis; assay type: ADME, cell-free; summary of the method: as §2
Homo sapiens [10] = species on record: Homo sapiens; experiment: Inhibition of P-gp in human K562/Dox cells assessed as increase in Rh-123 accumulation at 1 uM preincubated for 15 mins followed by Rh-123 addition measured after 30 to 60 mins by FACS analysis; assay type: cell-based; summary of the method: as §7
K562 [11] = experiment: Potentiation of doxorubicin-induced cytotoxicity against human K562 cells at 1 uM after 72 hrs by MTT assay; assay type: functional, cell-based; summary of the method: as §1
K562 [12] = experiment: Inhibition of Rh-123 efflux in human K562 cells at 1 uM preincubated for 15 mins followed by Rh-123 addition for 30 mins and subsequent replacement in Rh-123 free medium measured after 30 to 60 mins by FACS analysis; assay type: functional, cell-based; summary of the method: as §7
[13] = Cytotoxicity against human K562/Dox cells at 0.1 to 3 uM after 72 hrs by MTT assay; assay type: cell-based; summary of the method: as §3
Homo sapiens [14] = species on record: Homo sapiens; experiment: (§8) Inhibition of P-gp in human K562/Dox cells assessed as reduction in Rh-123 efflux by measuring mean fluorescence intensity at 1 uM preincubated for 15 mins followed by Rh-123 addition for 30 mins and subsequent replacement in Rh-123 free medium measured after 30 mins by FACS analysis; assay type: cell-based; summary of the method: as §6
Homo sapiens [15] = species on record: Homo sapiens; experiment: Inhibition of P-gp in human K562/Dox cells assessed as potentiation of doxorubicin-induced cytotoxicity by measuring ratio of doxorubicin IC50 to doxorubicin IC50 in presence of test compound at 1 uM after 72 hrs by MTT assay; assay type: cell-based; summary of the method: as §4
Homo sapiens [16] = species on record: Homo sapiens; experiment: (§9) Inhibition of P-gp in human K562/Dox cells assessed as potentiation of doxorubicin-induced cytotoxicity after 72 hrs by MTT assay; assay type: cell-based; summary of the method: as §1
Homo sapiens [17] = species on record: Homo sapiens; experiment: as §8, with “measuring increase in” for “measuring”, “analysis relative to control” for “analysis”; assay type: cell-based; summary of the method: as §7
Homo sapiens [18] = species on record: Homo sapiens; experiment: as §5, with “measuring increase in” for “measuring”, “analysis relative to control” for “analysis”; assay type: cell-based; summary of the method: as §7
[19] = Cytotoxicity against human K562/Dox cells at 3 uM after 72 hrs by MTT assay relative to control; assay type: cell-based; summary of the method: as §3
[20] = as §9; assay type: cell-based; conditions: K562, 72 h; summary of the method: as §1

| SMILES | Activity (K562 [1]) | half-life [2] | half-life [3] | Activity (K562 [4]) | Ratio IC50 (Homo sapiens [5]) | Flu intensity (Homo sapiens [6]) | Ratio IC50 (Homo sapiens [7]) | Activity (K562 [8]) | half-life [9] | P-gp inhibition activity call (increase in Rh-123 accumulation) (Homo sapiens [10]) | Activity (K562 [11]) | inhibition (K562 [12]) | Activity [13] | Flu intensity (Homo sapiens [14]) | Ratio IC50 (Homo sapiens [15]) | inhibition (Homo sapiens [16]) | fold change (FC) (Homo sapiens [17]) | fold change (FC) (Homo sapiens [18]) | Activity [19] | EC50 [20] |
| --- | --- | --- | --- | --- | --- | --- | --- | --- | --- | --- | --- | --- | --- | --- | --- | --- | --- | --- | --- | --- |
| COc1cc(/C=C/CN2CCN(Cc3c4ccccc4cc4ccccc34)CC2)cc(OC)c1OC | inactive | > 4 h | > 4 h | Non-Toxic | 22 | 2.4 | 1.7 | inactive | > 4 h | Active | inactive | inactive | Non-Toxic | 7.5 | 8.8 | Dose-dependent effect |  |  |  |  |
| COc1ccc(C(CCCN2CCN(CCOc3cc(OC)c(OC)c(OC)c3)CC2)c2ccc(OC)cc2)cc1 | inactive | > 4 h | > 4 h | Non-Toxic | 8.8 | 1.4 | 2.4 | inactive | > 4 h | Active | inactive | inactive | Non-Toxic | 5.5 | 4.5 | Dose-dependent effect |  |  |  |  |
| CCOC(=O)C(C)c1cccc(C(=O)c2ccccc2)c1 (stereo not drawn) |  |  |  |  |  |  |  |  | 1.83 h |  |  |  |  |  |  |  |  |  |  |  |
| COc1cc2c(cc1OC)CN(CCc1ccc(NC(=O)c3cc(OC)c(OC)cc3NC(=O)c3cnc4ccccc4c3)cc1)CC2 |  |  |  |  |  |  |  |  |  |  |  |  |  |  | 31.4 |  |  |  |  |  |
| COc1ccc(C(CCCN2CCN(Cc3cc(OC)c(OC)c(OC)c3)CC2)c2ccc(OC)cc2)cc1 | inactive | > 4 h | > 4 h | Non-Toxic | 73.3 | 11.1 | 1.2 | inactive | > 4 h | Active | inactive | inactive |  | 30 | 10.5 | Dose-dependent effect | 30 | 10 | <= 30% | 1900 nM |
| CCOC(=O)[C@H](CCc1ccccc1)N[C@@H](C)C(=O)N1CCC[C@H]1C(=O)O |  |  | 0.417 h |  |  |  |  |  |  |  |  |  |  |  |  |  |  |  |  |  |
| COc1ccc(C(CCCN2CCN(C/C=C/c3cc(OC)c(OC)c(OC)c3)CC2)c2ccc(OC)cc2)cc1 | inactive | > 4 h | > 4 h | Non-Toxic | 44 | 49.9 | 1.9 | inactive | > 4 h | Active | inactive | inactive | Non-Toxic | 108 | 12.9 | Dose-dependent effect | 100 | 50 |  | 2700 nM |
